ChEMBL document CHEMBL2380254, “Optimization of tocotrienols as antiproliferative and antimigratory leads” (Eur J Med Chem, 2013)

Tests used:
[1] = test system: SF-268; assay: Growth inhibition of human SF268 cells after 48 hrs by sulforhodamine B assay; assay type: functional; conditions: SF-268, 48 h
How it was run: (§1)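 NCI-60 panel cells grown in RPMI 1640 with 5% FBS and 2 mM L-glutamine, seeded at 5000–40,000 cells/well and preincubated 24 h. Five 10-fold dilutions (0.001–100 µM) from DMSO stocks were added for 48 h at 37 °C. Adherent cells were fixed with cold TCA (10% final) for 60 min at 4 °C, stained with 0.4% SRB, and read at 515 nm. GI50 was set where 100×(T−T0)/(C−T0)=50.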

[2] = test system: SK-MEL-28; assay: Growth inhibition of human SK-MEL-28 cells assessed as cell growth at 10 uM after 48 hrs by sulforhodamine B assay; assay type: functional; conditions: SK-MEL-28, 48 h, read-out: Activity
How it was run: (§2)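 Single-dose NCI-60 screen: adherent cells in RPMI 1640 with 5% FBS were exposed to 10 µM for 48 h at 37 °C after a 24 h preincubation. They were fixed in situ with cold TCA (10% final), stained with 0.4% SRB in 1% acetic acid, solubilized in 10 mM Tris base, and read at 515 nm. Percent growth was taken relative to time-zero and control plates.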

[3] = test system: OVCAR-4; assay: Growth inhibition of human OVCAR4 cells after 48 hrs by sulforhodamine B assay; assay type: functional; conditions: OVCAR-4, 48 h; how it was run: as §1
[4] = test system: HOP-92; assay: Growth inhibition of human HOP92 cells assessed as cell growth at 10 uM after 48 hrs by sulforhodamine B assay; assay type: functional; conditions: HOP-92, 48 h, read-out: Activity
How it was run: (§3)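 NCI-60 single-dose screen at 10 µM: cells in RPMI 1640 with 5% FBS, preincubated 24 h, then exposed 48 h at 37 °C. TCA fixation (16% final for suspension cells), SRB staining, absorbance 515 nm. Percent growth relative to time-zero and untreated control plates; negative values indicate cell kill.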

[5] = test system: MOLT-4; assay: Growth inhibition of human MOLT4 cells assessed as cell growth at 10 uM after 48 hrs by sulforhodamine B assay; assay type: functional; conditions: MOLT-4, 48 h, read-out: Activity
How it was run: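 Single 10 µM dose applied to suspension cells in RPMI 1640 with 5% FBS and 2 mM L-glutamine for 48 h at 37 °C. Settled cells were fixed with 80% TCA (16% final), stained with SRB, and read at 515 nm. Percent growth was calculated against time-zero and untreated control optical densities.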

[6] = test system: T47D; assay: Growth inhibition of human T47D cells assessed as cell growth at 10 uM after 48 hrs by sulforhodamine B assay; assay type: functional; conditions: read-out: Activity
How it was run: (§4)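 Single-dose NCI-60 test at 10 µM. Cells were grown in RPMI 1640 with 5% FBS and 2 mM L-glutamine, preincubated 24 h, with T0 plates TCA-fixed. Exposure was 48 h at 37 °C, 5% CO2. Cells were fixed with cold TCA (final 10%, 4 °C, 60 min), stained with SRB and read at 515 nm. Percent growth was taken relative to T0 and untreated control; negative values denote cell kill.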

[7] = test system: MDA-MB-231; assay: Antiproliferative activity against human MDA-MB-231 cells by MTT assay; assay type: functional, cell-based
How it was run: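 Cells plated at 8 × 10^3/well (MDA-MB-231) or 10^4/well (MCF7) in 96-well plates. Compounds fed in media with 5% FBS (MDA-MB-231) or 1% FBS (MCF7). MTT read-out of viable cells.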

[8] = test system: UO-31; assay: Growth inhibition of human UO31 cells after 48 hrs by sulforhodamine B assay; assay type: functional; conditions: UO-31, 48 h
How it was run: (§5)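 NCI-60 five-dose screen. Cells were grown in RPMI 1640 with 5% FBS and 2 mM L-glutamine, plated at 5000–40,000 cells/well and incubated 24 h before dosing, with T0 plates TCA-fixed. DMSO stocks were diluted to doses of […] and exposed 48 h at 37 °C, 5% CO2. Cells were fixed with cold TCA (final 10%, 60 min, 4 °C), stained with 0.4% SRB in 1% acetic acid for 10 min, solubilized in 10 mM trizma base and read at 515 nm. GI50 is where 100×(T−T0)/(C−T0)=50.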

[9] = test system: MOLT-4; assay: Growth inhibition of human MOLT4 cells after 48 hrs by sulforhodamine B assay; assay type: functional; conditions: MOLT-4, 48 h
How it was run: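 NCI-60 suspension lines in RPMI 1640 with 5% FBS and 2 mM L-glutamine, preincubated 24 h. A five-concentration 10-fold series (0.001–100 µM) was given for 48 h at 37 °C. Settled cells were fixed with 80% TCA (16% final), stained with SRB, and read at 515 nm. GI50 was taken where 100×(T−T0)/(C−T0)=50, with T0 plates fixed at drug addition.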

[10] = test system: OVCAR-5; assay: Growth inhibition of human OVCAR5 cells assessed as cell growth at 10 uM after 48 hrs by sulforhodamine B assay; assay type: functional; conditions: OVCAR-5, 48 h, read-out: Activity; how it was run: as §2
[11] = test system: SNB-75; assay: Growth inhibition of human SNB75 cells assessed as cell growth at 10 uM after 48 hrs by sulforhodamine B assay; assay type: functional; conditions: SNB-75, 48 h, read-out: Activity; how it was run: as §4
[12] = test system: DU-145; assay: Growth inhibition of human DU145 cells assessed as cell growth at 10 uM after 48 hrs by sulforhodamine B assay; assay type: functional; conditions: DU-145, 48 h, read-out: Activity; how it was run: as §3
[13] = test system: HL-60(TB); assay: Growth inhibition of human HL-60(TB) cells after 48 hrs by sulforhodamine B assay; assay type: functional; conditions: HL-60, 48 h
How it was run: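 HL-60(TB) cells (suspension) grown in RPMI 1640 with 5% FBS and 2 mM L-glutamine. They were plated and preincubated for 24 h, with T0 plates fixed at that point. Drug was given at five 10-fold dilutions for 48 h at 37 °C. Settled cells were fixed with TCA (16% final), stained with 0.4% SRB in 1% acetic acid and read at 515 nm. GI50 was taken where 100×(T−T0)/(C−T0)=50.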

[14] = test system: SF-295; assay: Growth inhibition of human SF295 cells assessed as cell growth at 10 uM after 48 hrs by sulforhodamine B assay; assay type: functional; conditions: SF-295, 48 h, read-out: Activity; how it was run: as §2
[15] = test system: NCI-H460; assay: Growth inhibition of human NCI-H460 cells assessed as cell growth at 10 uM after 48 hrs by sulforhodamine B assay; assay type: functional; conditions: NCI-H460, 48 h, read-out: Activity; how it was run: as §2
[16] = test system: TK-10; assay: Growth inhibition of human TK10 cells after 48 hrs by sulforhodamine B assay; assay type: functional; conditions: TK-10, 48 h; how it was run: as §5
[17] = test system: HOP-62; assay: Growth inhibition of human HOP62 cells assessed as cell growth at 10 uM after 48 hrs by sulforhodamine B assay; assay type: functional; conditions: HOP-62, 48 h, read-out: Activity; how it was run: as §3
[18] = test system: MDA-MB-231; assay: Growth inhibition of human MDA-MB-231 cells after 48 hrs by sulforhodamine B assay; assay type: functional; conditions: MDA-MB-231, 48 h; how it was run: as §1
[19] = Antiproliferative activity against mouse +SA cells by MTT assay; assay type: functional, cell-based; conditions: +SA cell
How it was run: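 Mouse +SA mammary epithelial cells in serum-free DMEM/F12 with BSA, transferrin, insulin and EGF. Compounds from DMSO stock conjugated to BSA (overnight, 37 °C); 0–40 µM, final DMSO <0.1%. MTT 0.42 mg/mL for 4 h at 37 °C, isopropanol solubilization, OD 570 nm. Cell number from a standard curve; IC50 by non-linear regression.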

Row | SMILES | GI50 [1] [nM] | growth at 10 µM [2] [%] | GI50 [3] [nM] | growth at 10 µM [4] [%] | growth at 10 µM [5] [%] | growth at 10 µM [6] [%] | IC50 [7] [nM] | GI50 [8] [nM] | GI50 [9] [nM] | growth at 10 µM [10] [%] | growth at 10 µM [11] [%] | growth at 10 µM [12] [%] | GI50 [13] [nM] | growth at 10 µM [14] [%] | growth at 10 µM [15] [%] | GI50 [16] [nM] | growth at 10 µM [17] [%] | GI50 [18] [nM] | IC50 [19] [nM]
1 | CC(C)=CCC/C(C)=C/CC/C(C)=C/CC[C@]1(C)CCc2c3c(c(C)c(C)c2O1)OCN(CCCCCO)C3 | 7130 | 99.7 | 5680 | 63.4 | -24.8 | 94.4 | > 50000 | 4640 | 5870 | 94.4 | 70 | 99.6 | 6260 | 92.7 | -49.6 | 5980 | 114 | 5870 | 1700
2 | COc1ccc(CCN2COc3cc(C)c4c(c3C2)CC[C@@](C)(CC/C=C(\C)CC/C=C(\C)CCC=C(C)C)O4)cc1OC | 2130 | -55.6 | 1630 | 32.7 | 0.05 | 31.2 | – | 1630 | 2320 | 42.7 | 45.2 | -4.93 | 1900 | 99.2 | -68.2 | 3080 | -34.3 | 1940 | 870
3 | CC(C)=CCC/C(C)=C/CC/C(C)=C/CC[C@]1(C)CCc2c3c(cc(C)c2O1)OCN(CCCO)C3 | 2040 | -50.7 | 1640 | 63.1 | -20.3 | -22.1 | > 10000 | 1470 | 1920 | 40.4 | 33.9 | -13.6 | 2190 | 74 | -75.1 | 2060 | -76.3 | 1630 | 1800
4 | CC(C)=CCC/C(C)=C/CC/C(C)=C/CC[C@]1(C)CCc2c3c(cc(C)c2O1)OCN(CCc1ccc(O)cc1)C3 | 6170 | -83.8 | 5360 | 69.1 | -3.07 | 6.16 | > 5000 | 4420 | 2420 | 91.2 | 44.4 | 42.1 | 3340 | 102 | -44.4 | 5560 | -31.3 | 4650 | 910
5 | CC(C)=CCC/C(C)=C/CC/C(C)=C/CC[C@]1(C)CCc2c3c(cc(C)c2O1)OCN(C1CCN(Cc2ccccc2)CC1)C3 | 1670 | 60 | 1540 | 37.4 | – | 89.3 | – | 1510 | 237 | 79 | 62.5 | 65.3 | 349 | 93.2 | -78.7 | 1710 | 111 | 1630 | 800
6 | CC(C)=CCC/C(C)=C/CC/C(C)=C/CC[C@]1(C)CCc2c3c(c(C)c(C)c2O1)OCN(CCCCO)C3 | > 10000 | 106 | 3110 | – | 35.8 | 59.1 | 13800 | 8830 | 3460 | 83.1 | 74.2 | 88.8 | 3860 | 97.2 | 4.31 | > 10000 | 75 | 2340 | 2200
7 | CC(C)=CCC/C(C)=C/CC/C(C)=C/CC[C@]1(C)CCc2c3c(cc(C)c2O1)OCN(CCCCCCO)C3 | 1180 | -49.6 | 518 | – | -42.9 | -51.6 | > 5000 | 1520 | 835 | 33.4 | -1.37 | 10.7 | 1370 | -74.7 | -15.7 | 2540 | -94.5 | 782 | 1300
8 | CC(C)=CCC/C(C)=C/CC/C(C)=C/CC[C@]1(C)CCc2c3c(cc(C)c2O1)OCN(CCCCO)C3 | 17700 | 0.63 | 16400 | – | -35.3 | -7.14 | > 5000 | 12200 | 16200 | 6.91 | 41.5 | 2.95 | 18800 | 57.3 | -20.4 | 15400 | -84.5 | 17900 | 1800
9 | CC(C)=CCC/C(C)=C/CC/C(C)=C/CC[C@]1(C)CCc2c3c(cc(C)c2O1)OCN(CCCCCO)C3 | 7130 | 34.7 | 5680 | 62.3 | -1.68 | 59.5 | 9000 | 4640 | 5870 | 87.3 | 74.8 | 37.2 | 6260 | 103 | -70.2 | 5980 | 20.6 | 5870 | 700
